Assay results reported in ChEMBL document CHEMBL1944509, “Methyl-monofluorination of ibuprofen selectively increases its inhibitory activity toward cyclooxygenase-1 leading to enhanced analgesic activity and reduced gastric damage in vivo” (Bioorg Med Chem Lett, 2011).
Active and inactive are the calls of the source. The rule behind the calls is not given here.

Tests used:
[1] = Plasma concentration in ICR mouse at 10 mg/kg, po after 4 hrs by HPLC/MS/MS analysis; format: ADME, organism-based; set-up: dose 10 mg/kg, route oral
Nucleic Acid [2] = experiment: Ratio of drug level in brain to plasma in ICR mouse at 10 mg/kg, po after 0.5 hrs by HPLC/MS/MS analysis; format: ADME, organism-based; set-up: dose 10 mg/kg, route oral
Rattus norvegicus [3] = experiment: Antiinflammatory activity in Wistar albino rat assessed as inhibition of carrageenan-induced paw edema at 30 mg/kg intragastrically administered 1 hr before carrageenan challenge measured after 1 to 24 hrs post carrageenan challenge by plethysmometer; format: functional, organism-based
How it was run: (§1)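 Male Wistar albino rats, 140–160 g, eight per group, dosed i.g. as a suspension in 0.5% CMC; controls get 0.5% CMC only. 1 h later, 0.1 ml of 0.1% carrageenan in 0.9% NaCl is injected into the sub-plantar region of the right hind paw. Paw volume is read by plethysmometer hourly to 6 h and at 24 h. Inhibition (%) = (Vc − Vt)/Vc × 100 on mean volume increase; mean ± SEM.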

[4] = Plasma concentration in ICR mouse at 5 mg/kg, iv after 1 hr by HPLC/MS/MS analysis; format: ADME, organism-based; set-up: dose 5 mg/kg, route intravenous
[5] = AUC (0 to infinity) in ICR mouse at 10 mg/kg, po; format: ADME, organism-based; set-up: time infinity, dose 10 mg/kg, route oral; settings: plasma
How it was run: (§2)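 ICR mice given drug intravenously at 5 mg/kg or orally at 10 mg/kg. Parameters are taken from the plasma concentration–time profile: AUC(0–t), AUC(0–∞), MRT, Cmax and bioavailability.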

[6] = Tmax in ICR mouse at 5 mg/kg, iv; format: ADME, organism-based; set-up: dose 5 mg/kg, route intravenous; settings: in vivo
[7] = AUC (0 to t) in ICR mouse at 5 mg/kg, iv; format: ADME, organism-based; set-up: dose 5 mg/kg, route intravenous; settings: plasma; how it was run: as §2
[8] = Drug level in ICR mouse brain at 10 mg/kg, po after 0.5 hrs by HPLC/MS/MS analysis; format: ADME, organism-based; set-up: dose 10 mg/kg, route oral; settings: read-out: Drug uptake
[9] = Mean residence time (0 to infinity) in ICR mouse at 5 mg/kg, iv; format: ADME, organism-based; set-up: dose 5 mg/kg, route intravenous; settings: in vivo; how it was run: as §2
Nucleic Acid [10] = experiment: Ratio of drug level in brain to plasma in ICR mouse at 5 mg/kg, iv after 0.5 hrs by HPLC/MS/MS analysis; format: ADME, organism-based; set-up: dose 5 mg/kg, route intravenous
[11] = Mean residence time (0 to infinity) in ICR mouse at 10 mg/kg, po; format: ADME, organism-based; set-up: dose 10 mg/kg, route oral; settings: in vivo; how it was run: as §2
[12] = Cmax in ICR mouse at 5 mg/kg, iv; format: ADME, organism-based; set-up: dose 5 mg/kg, route intravenous; settings: in vivo; how it was run: as §2
[13] = Drug level in ICR mouse brain at 5 mg/kg, iv after 0.25 hrs by HPLC/MS/MS analysis; format: ADME, organism-based; set-up: dose 5 mg/kg, route intravenous; settings: read-out: Drug uptake
Nucleic Acid [14] = experiment: Ratio of drug level in brain to plasma in ICR mouse at 10 mg/kg, po after 1 hr by HPLC/MS/MS analysis; format: ADME, organism-based; set-up: dose 10 mg/kg, route oral
[15] = Plasma concentration in ICR mouse at 5 mg/kg, iv after 4 hrs by HPLC/MS/MS analysis; format: ADME, organism-based; set-up: dose 5 mg/kg, route intravenous
Rattus norvegicus [16] = experiment: Antiinflammatory activity in Wistar albino rat assessed as inhibition of carrageenan-induced paw edema at 33.6 mg/kg, ig administered 1 hr before carrageenan challenge measured after 1 to 24 hrs post carrageenan challenge by plethysmometer; format: functional, organism-based; how it was run: as §1
[17] = Oral bioavailability ICR mouse at 10 mg/kg; format: ADME, organism-based; settings: in vivo; how it was run: as §2
[18] = Cmax in ICR mouse at 10 mg/kg, po; format: ADME, organism-based; set-up: dose 10 mg/kg, route oral; settings: in vivo; how it was run: as §2
[19] = Plasma concentration in ICR mouse at 5 mg/kg, iv after 0.5 hrs by HPLC/MS/MS analysis; format: ADME, organism-based; set-up: dose 5 mg/kg, route intravenous
[20] = Drug level in ICR mouse brain at 10 mg/kg, po after 0.25 hrs by HPLC/MS/MS analysis; format: ADME, organism-based; set-up: dose 10 mg/kg, route oral; settings: read-out: Drug uptake
[21] = Plasma concentration in ICR mouse at 5 mg/kg, iv after 2 hrs by HPLC/MS/MS analysis; format: ADME, organism-based; set-up: dose 5 mg/kg, route intravenous
[22] = Plasma concentration in ICR mouse at 10 mg/kg, po after 0.5 hrs by HPLC/MS/MS analysis; format: ADME, organism-based; set-up: dose 10 mg/kg, route oral
[23] = Drug level in ICR mouse brain at 5 mg/kg, iv after 0.5 hrs by HPLC/MS/MS analysis; format: ADME, organism-based; set-up: dose 5 mg/kg, route intravenous; settings: read-out: Drug uptake
[24] = Plasma concentration in ICR mouse at 10 mg/kg, po after 0.083 hrs by HPLC/MS/MS analysis; format: ADME, organism-based; set-up: dose 10 mg/kg, route oral
Nucleic Acid [25] = experiment: Ratio of drug level in brain to plasma in ICR mouse at 5 mg/kg, iv after 2 hrs by HPLC/MS/MS analysis; format: ADME, organism-based; set-up: dose 5 mg/kg, route intravenous
[26] = AUC (0 to infinity) in ICR mouse at 5 mg/kg, iv; format: ADME, organism-based; set-up: time infinity, dose 5 mg/kg, route intravenous; settings: plasma; how it was run: as §2
[27] = Plasma concentration in ICR mouse at 10 mg/kg, po after 1 hr by HPLC/MS/MS analysis; format: ADME, organism-based; set-up: dose 10 mg/kg, route oral
[28] = Drug level in ICR mouse brain at 5 mg/kg, iv after 0.083 hrs by HPLC/MS/MS analysis; format: ADME, organism-based; set-up: dose 5 mg/kg, route intravenous; settings: read-out: Drug uptake
Nucleic Acid [29] = experiment: Ratio of drug level in brain to plasma in ICR mouse at 10 mg/kg, po after 0.25 hrs by HPLC/MS/MS analysis; format: ADME, organism-based; set-up: dose 10 mg/kg, route oral
[30] = Drug level in ICR mouse brain at 10 mg/kg, po after 0.083 hrs by HPLC/MS/MS analysis; format: ADME, organism-based; set-up: dose 10 mg/kg, route oral; settings: read-out: Drug uptake
[31] = Tmax in ICR mouse at 10 mg/kg, po; format: ADME, organism-based; set-up: dose 10 mg/kg, route oral; settings: in vivo
[32] = Plasma concentration in ICR mouse at 10 mg/kg, po after 2 hrs by HPLC/MS/MS analysis; format: ADME, organism-based; set-up: dose 10 mg/kg, route oral
[33] = Plasma concentration in ICR mouse at 5 mg/kg, iv after 0.25 hrs by HPLC/MS/MS analysis; format: ADME, organism-based; set-up: dose 5 mg/kg, route intravenous
[34] = Plasma concentration in ICR mouse at 5 mg/kg, iv after 6 hrs by HPLC/MS/MS analysis; format: ADME, organism-based; set-up: dose 5 mg/kg, route intravenous
[35] = Drug level in ICR mouse brain at 10 mg/kg, po after 4 hrs by HPLC/MS/MS analysis; format: ADME, organism-based; set-up: dose 10 mg/kg, route oral; settings: read-out: Drug uptake
Nucleic Acid [36] = experiment: Ratio of drug level in brain to plasma in ICR mouse at 5 mg/kg, iv after 0.083 hrs by HPLC/MS/MS analysis; format: ADME, organism-based; set-up: dose 5 mg/kg, route intravenous
[37] = Drug level in ICR mouse brain at 10 mg/kg, po after 1 hr by HPLC/MS/MS analysis; format: ADME, organism-based; set-up: dose 10 mg/kg, route oral; settings: read-out: Drug uptake
[38] = Drug level in ICR mouse brain at 10 mg/kg, po after 2 hrs by HPLC/MS/MS analysis; format: ADME, organism-based; set-up: dose 10 mg/kg, route oral; settings: read-out: Drug uptake
[39] = AUC (0 to t) in ICR mouse at 10 mg/kg, po; format: ADME, organism-based; set-up: dose 10 mg/kg, route oral; settings: plasma; how it was run: as §2
Nucleic Acid [40] = experiment: Ratio of drug level in brain to plasma in ICR mouse at 5 mg/kg, iv after 0.25 hrs by HPLC/MS/MS analysis; format: ADME, organism-based; set-up: dose 5 mg/kg, route intravenous
[41] = Plasma concentration in ICR mouse at 10 mg/kg, po after 0.25 hrs by HPLC/MS/MS analysis; format: ADME, organism-based; set-up: dose 10 mg/kg, route oral
[42] = Plasma concentration in ICR mouse at 10 mg/kg, po after 8 hrs by HPLC/MS/MS analysis; format: ADME, organism-based; set-up: dose 10 mg/kg, route oral
[43] = Plasma concentration in ICR mouse at 10 mg/kg, po after 6 hrs by HPLC/MS/MS analysis; format: ADME, organism-based; set-up: dose 10 mg/kg, route oral
[44] = Plasma concentration in ICR mouse at 5 mg/kg, iv after 8 hrs by HPLC/MS/MS analysis; format: ADME, organism-based; set-up: dose 5 mg/kg, route intravenous
[45] = Drug level in ICR mouse brain at 5 mg/kg, iv after 1 hr by HPLC/MS/MS analysis; format: ADME, organism-based; set-up: dose 5 mg/kg, route intravenous; settings: read-out: Drug uptake

CC(C)Cc1ccc([C@H](C)C(=O)O)cc1 [DEXIBUPROFEN]
concentration at 4 h [1]: 5260 ng/mL
BPR (Nucleic Acid [2]): 0.033 mL/g
inhibition (Rattus norvegicus [3]): Active
concentration at 1 h [4]: 9960 ng/mL
AUC(0-inf) [5]: 81600 ng·h/mL
Tmax [6]: 4.8 min
AUC(0-t) [7]: 33900 ng·h/mL
concentration at 0.5 h [8]: 1130 ng/g
MRT inf [9]: 76.8 min
BPR (Nucleic Acid [10]): 0.032 mL/g
MRT inf [11]: 101 min
Cmax [12]: 34600 ng/mL
concentration at 0.25 h [13]: 598 ng/g
BPR (Nucleic Acid [14]): 0.031 mL/g
concentration at 4 h [15]: 927 ng/mL
inhibition (Rattus norvegicus [16]): Active
bioavailability [17]: 118%
Cmax [18]: 52100 ng/mL
concentration at 0.5 h [19]: 19800 ng/mL
concentration at 0.25 h [20]: 999 ng/g
concentration at 2 h [21]: 3930 ng/mL
concentration at 0.5 h [22]: 34400 ng/mL
concentration at 0.5 h [23]: 613 ng/g
concentration at 0.083 h [24]: 52100 ng/mL
BPR (Nucleic Acid [25]): 0.031 mL/g
AUC(0-inf) [26]: 34500 ng·h/mL
concentration at 1 h [27]: 24000 ng/mL
concentration at 0.083 h [28]: 1260 ng/g
BPR (Nucleic Acid [29]): 0.029 mL/g
concentration at 0.083 h [30]: 1340 ng/g
Tmax [31]: 4.8 min
concentration at 2 h [32]: 15800 ng/mL
concentration at 0.25 h [33]: 19400 ng/mL
concentration at 6 h [34]: 334 ng/mL
concentration at 4 h [35]: 127 ng/g
BPR (Nucleic Acid [36]): 0.037 mL/g
concentration at 1 h [37]: 721 ng/g
concentration at 2 h [38]: 340 ng/g
AUC(0-t) [39]: 81100 ng·h/mL
BPR (Nucleic Acid [40]): 0.032 mL/g
concentration at 0.25 h [41]: 33600 ng/mL
concentration at 8 h [42]: 336 ng/mL
concentration at 6 h [43]: 1070 ng/mL
concentration at 8 h [44]: 354 ng/mL
concentration at 1 h [45]: 251 ng/g
